In ChEMBL document CHEMBL2321876:
Converted amounts (≈) assume the structure as drawn. The source made the active and inactive calls. No rule for the calls is given here.

Assays:
[1] = system: Mycobacterium tuberculosis; experiment: Bacteriostatic activity against Mycobacterium tuberculosis H37Rv using iron-replete GAST media after 10 to 14 days by broth microdilution assay; type: functional
Outline: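 Broth microdilution in GAST supplemented with 200 μM FeCl₃, in quadruplicate, with compounds from DMSO stocks and DMSO-matched controls. Isoniazid served as positive control. Inoculum 10⁴–10⁵ cells/assay, 100 μL/well, 37 °C. OD₆₂₀ was read at 10–14 days, when untreated controls reached 0.2–0.3.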

[2] = system: Mycobacterium tuberculosis; experiment: Bacteriostatic activity against Mycobacterium tuberculosis H37Rv using iron-deficient GAST media after 10 to 14 days by broth microdilution assay; type: functional
Outline: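 Broth microdilution in iron-deficient GAST, in quadruplicate, with compounds from DMSO stocks and DMSO-matched control wells. Isoniazid served as positive control. Initial density 10⁴–10⁵ cells/assay, 100 μL/well, 37 °C. Growth was read as OD at 620 nm at 10–14 days, when untreated controls reached OD₆₂₀ 0.2–0.3.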

Acinetobacter baumannii [3] = experiment: Antibacterial activity against Acinetobacter baumannii ATCC 19606 using iron-replete M9 minimal media after 15 hrs by broth microdilution assay; type: functional, organism-based; conditions: ATCC 19606 = CIP 70.34 = JCM 6841
Outline: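 ATCC 19606 grown overnight at 30 °C on LB agar, washed twice in dipyridyl-containing M9/casamino acids medium, then diluted to A600 0.0003 in M9 minimal medium with 0.2% casamino acids plus 200 μM FeCl3. Inhibitors from DMSO at 100 μM final, in triplicate. Controls were tetracycline (100 ng/mL) and 1% DMSO. Incubated at 30 °C, A600 measured at 15 h.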

Acinetobacter baumannii [4] = experiment: Antibacterial activity against Acinetobacter baumannii ATCC 19606 using iron-deficient M9 minimal media after 15 hrs by broth microdilution assay; type: functional, organism-based; conditions: ATCC 19606 = CIP 70.34 = JCM 6841
Outline: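 ATCC 19606 grown overnight at 30 °C on LB agar, washed twice and resuspended in M9 minimal medium with 0.2% casamino acids and 200 μM dipyridyl. Inoculated at A600 0.0003 in this medium plus 1 μM FeCl3. Inhibitors from DMSO at 100 μM final, in triplicate. Tetracycline (100 ng/mL) and 1% DMSO as controls. Incubated at 30 °C; A600 read at 15 h.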

[5] = Displacement of Fl-Sal-AMS from Mycobacterium tuberculosis MbtA expressed in Escherichia coli after 30 mins by fluorescence polarization assay
[6] = Displacement of Fl-Sal-AMS from Acinetobacter baumanni BasE expressed in Escherichia coli after 30 mins by fluorescence polarization assay; parameters: species or system Acinetobacter baumannii; conditions: read-out: Kd
[7] = Selectivity ratio of Kd for Mycobacterium tuberculosis MbtA to Kd for Acinetobacter baumanni BasE

SMILES | MIC99 [1] | MIC99 [2] | Activity (Acinetobacter baumannii [3]) | Activity (Acinetobacter baumannii [4]) | Kd [5] | Kd [6] | Selectivity ratio [7]
O=C(O)c1cc(-c2ccc(Cl)s2)nc2c1cnn2Cc1ccncc1 | 50 µM (≈ 18.5 µg/mL) | 50 µM (≈ 18.5 µg/mL) | inactive | inactive | – | – | –
CCOC(=O)c1cc(-c2ccccc2)nc2c1cnn2Cc1ccncc1 | 125 µM (≈ 44.8 µg/mL) | > 125 µM | inactive | inactive | > 100000 nM | 2160 nM | –
O=C(O)c1cc(-c2ccc(Oc3ccccc3)cc2)nc2c1cnn2Cc1ccncc1 | 25 µM (≈ 10.6 µg/mL) | 25 µM (≈ 10.6 µg/mL) | inactive | inactive | – | – | –
O=C(c1ccccc1)c1ccc(-c2cc(C(=O)O)c3cnn(Cc4ccncc4)c3n2)cc1 | > 125 µM | > 125 µM | inactive | inactive | – | – | –
CCOC(=O)c1cc(-c2ccc(Oc3ccccc3)cc2)nc2c1cnn2Cc1ccncc1 | 100 µM (≈ 45 µg/mL) | 50 µM (≈ 22.5 µg/mL) | – | – | – | – | –
O=C(O)c1cc(-c2ccc(OCc3ccccc3)cc2)nc2c1cnn2Cc1ccncc1 | – | – | inactive | inactive | 5400 nM | 2.14 nM | 1000
CCOC(=O)c1cc(-c2ccc(C(=O)c3ccccc3)cc2)nc2c1cnn2Cc1ccncc1 | > 125 µM | > 125 µM | – | – | – | – | –
CCCCCCCCCCCCOc1ccc(-c2cc(C(=O)O)c3cnn(Cc4ccncc4)c3n2)cc1 | – | – | inactive | inactive | > 50000 nM | 28400 nM | –
Cc1csc(-c2cc(C(=O)O)c3cnn(Cc4ccncc4)c3n2)c1 | – | – | inactive | inactive | 2540 nM | 86.9 nM | –
O=C(O)c1cc(-c2cccs2)nc2c1cnn2Cc1ccncc1 | – | – | inactive | inactive | 6680 nM | 443 nM | –
Cc1ccc(-c2cc(C(=O)O)c3cnn(Cc4ccncc4)c3n2)s1 | – | – | inactive | inactive | 2600 nM | 7.6 nM | –
O=C(O)c1cc(-c2ccc(O)cc2)nc2c1cnn2Cc1ccncc1 | – | – | inactive | inactive | 3700 nM | 8.85 nM | –
CNC(=O)c1cc(-c2ccccc2)nc2c1cnn2Cc1ccncc1 | – | – | inactive | inactive | > 50000 nM | 420 nM | –
CC(C)NC(=O)c1cc(-c2ccccc2)nc2c1cnn2Cc1ccncc1 | – | – | inactive | inactive | > 100000 nM | 164 nM | –
OCc1cc(-c2ccccc2)nc2c1cnn2Cc1ccncc1 | – | – | inactive | inactive | 16800 nM | 102 nM | –
CCOC(=O)c1cc(-c2ccc(Cl)s2)nc2c1cnn2Cc1ccncc1 | 25 µM (≈ 9.97 µg/mL) | 25 µM (≈ 9.97 µg/mL) | – | – | – | – | –

SMILES | MIC99 [1] | MIC99 [2] | Activity (Acinetobacter baumannii [3]) | Activity (Acinetobacter baumannii [4]) | Kd [5] | Kd [6] | Selectivity ratio [7]
O=C(O)c1cc(-c2cccc3cccnc23)nc2c1cnn2Cc1ccncc1 | – | – | inactive | inactive | 22500 nM | 776 nM | –
O=C(O)c1cc(-c2ccccc2-c2ccccc2Cl)nc2c1cnn2Cc1ccncc1 | – | – | inactive | inactive | > 50000 nM | 19700 nM | –
O=C(O)c1cc(NCc2ccccc2)nc2c1cnn2Cc1ccncc1 | – | – | inactive | inactive | 6020 nM | 2320 nM | –
O=C(O)c1cc(-c2ccccc2)nc2c1cnn2Cc1ccncc1 | > 125 µM | > 125 µM | inactive | inactive | – | – | –
CC(=O)Nc1ccc(-c2cc(C(=O)O)c3cnn(Cc4ccncc4)c3n2)cc1 | – | – | inactive | inactive | 4200 nM | 747 nM | –
NC(=O)c1cc(-c2ccccc2)nc2c1cnn2Cc1ccncc1 | – | – | inactive | inactive | 8570 nM | 66.8 nM | –
CN(C)c1ccc(-c2cc(C(=O)O)c3cnn(Cc4ccncc4)c3n2)cc1 | – | – | inactive | inactive | 1700 nM | 628 nM | –
O=C(O)c1cc(-c2ccc(CO)cc2)nc2c1cnn2Cc1ccncc1 | – | – | inactive | inactive | 3700 nM | 247 nM | –
O=C(O)c1cc(-c2cccnc2)nc2c1cnn2Cc1ccncc1 | – | – | inactive | inactive | 16800 nM | 132 nM | –
C=Cc1cc(C(=O)O)c2cnn(Cc3ccncc3)c2n1 | – | – | inactive | inactive | > 100000 nM | 1900 nM | –
NC(=O)c1ccc(-c2cc(C(=O)O)c3cnn(Cc4ccncc4)c3n2)cc1 | – | – | inactive | inactive | 1000 nM | 288 nM | –
C#Cc1cc(C(=O)O)c2cnn(Cc3ccncc3)c2n1 | – | – | inactive | inactive | 18500 nM | 2040 nM | –
O=C(O)c1cc(-c2ccccc2O)nc2c1cnn2Cc1ccncc1 | – | – | inactive | inactive | 6500 nM | 255 nM | –
O=C(O)c1cc(-c2ccccc2)nc2c1cnn2Cc1ccc(O)cc1 | – | – | inactive | inactive | > 100000 nM | 556 nM | –
O=C(O)c1cc(-c2ccccc2Cl)nc2c1cnn2Cc1ccncc1 | – | – | inactive | inactive | > 100000 nM | 2480 nM | –
COc1ccc(-c2cc(C(=O)O)c3cnn(Cc4ccncc4)c3n2)cc1 | – | – | inactive | inactive | 3230 nM | 78.2 nM | –
